The list is not random: actives were taken first. Their share in the collection is about 1.3%.
Lipid droplet: modulators of hepatic lipid droplet formation; AML12 mouse hepatocytes, oleate lipid droplets, BODIPY imaging; inhibition, % at 6.5 µM; hit rate 0.4% among 240,000; AID 1656;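 active means lipid droplet intensity inhibited by at least 50%, with more than 500 cells counted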
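Technique: fluorescence imaging, 20x objective, two fields per well / Assay system: AML12 hepatocytes (mouse) / Measure: % inhibition of lipid droplet signal / Doses: 6.5 µM single-point dosing / Incubation: overnight exposure / Reagent: 100 µM oleic acid challenge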
NS3 helicase inh: inhibitors of Hepatitis C virus NS3 helicase. NS3 helicase DNA unwinding, Cy5 molecular beacon fluorescence. inhibition, % at 10.9 µM. hit rate 0.56% among 290,000. AID 1800;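 active means inhibition above the mean of all tested compounds plus 3 SD, set per campaign, cut at about 35% in these data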;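 further: 0% = DMSO wells and 100% = thioflavine S control wells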
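Assay system – hepatitis C virus NS3 helicase domain fragment enzyme · Buffer or medium – MOPS pH 6.5, MgCl2, DTT, Tween20, BSA · Reagent – Cy5/quencher beacon DNA duplex and ATP to start · Compound – single 10.9 µM dose · Timing – 1 h at 25 °C · Technique – Cy5 beacon fluorescence read at start and 1 h · Measure – % inhibition of unwinding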
HCV core dimer: HCV core protein dimerization inhibition; TR-FRET GST/Flag-core106 dimerization, 1536-well; inhibition, % at 5 µM; hit rate 0.33% among 300,000;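 active means inhibition above the mean of all tested compounds plus 3 SD, set per screening campaign, cut at about 45% in these data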
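Assay system: GST-tagged and Flag-tagged HCV core protein residues 1-106 / Times: compound-protein-antibody incubation 4 h at 22.5 °C / Signal: time-resolved FRET, ex 340 nm, em 617 and 671 nm / Evaluation: % inhibition based on acceptor/donor emission ratio / Benchmarks: wells lacking GST-core106 and wells with excess unlabelled core106 / Repeats: singlicate, one well per compound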
Tb MetRS inh: blocks T. brucei methionyl-tRNA synthetase activity; hit rate 0.4% among 360,000; inhibition, % at 11.9 µM; purified T. brucei MetRS, ATP depletion, Kinase-Glo luminescence;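 active means inhibition above a per-plate cutoff of the control wells' mean inhibition plus 3 SD, cut at about 5.5% in these data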;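 further: 0% = DMSO wells median and 100% = median of wells with control inhibitor compound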
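Test system: purified T. brucei MetRS enzyme. Also added: ATP, methionine and E. coli bulk tRNA substrates. Compound: 11.9 µM single point. Schedule: 15 min enzyme-compound preincubation, 2 h reaction, 10 min detection, 25 °C. Signal: luciferase luminescence of residual ATP, Kinase-Glo. Evaluation: percent inhibition versus plate control medians. Controls: DMSO wells, low control.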
TbMetRS confirm: confirmation of Trypanosoma brucei MetRS inhibitors | shares compounds with Tb MetRS inh | T. brucei MetRS enzyme, luminescence (ATP depletion) | inhibition, % at 11.9 µM | hit rate 93% among 1,400 | AID 624412; in the data active means inhibition above about 7%
Jurkat cytotox: kills Jurkat cells in T. brucei MetRS counterscreen | hit rate 12% among 1,400 | Jurkat cells viability, ATP luminescence | shares compounds with Tb MetRS inh | inhibition, % at 8.3 µM; in the data active means inhibition above about 15%;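 further: 0% = vehicle and 100% = reference inhibitor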
Tb MetRS inh FP: orthogonal test for Trypanosoma brucei MetRS inhibitors | inhibition, % at 11.9 µM | hit rate 44% among 1,400 | purified T. brucei MetRS, fluorescence polarization | shares compounds with Tb MetRS inh | AID 651607; in the data active means inhibition above about 17%;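 further: 0% = vehicle wells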
The depositor's hits bear a star; . = no result shown.

SMILES	Lipid droplet	NS3 helicase inh	HCV core dimer	Tb MetRS inh	TbMetRS confirm	Jurkat cytotox	Tb MetRS inh FP
O=C(CSc1nc2ncc(Cl)cc2[nH]1)NC1CCS(=O)(=O)C1 (stereo not drawn)	6.3	-5.1	-12.1	6.2*	21.7*	-6.6	5.0
OC(c1cccc(Cl)c1)c1ncc(-c2ccc3ccccc3c2)[nH]1 (stereo not drawn)	.	.	.	42.3*	73.9*	7.6	46.9*
Clc1ccc2c(NCc3ccccc3)ccnc2c1	-16.9	-12.2	1.7	7.9*	19.6*	18.7*	5.0
O=C(NCC(O)c1ccc([N+](=O)[O-])cc1)Nc1ccccc1 (stereo not drawn)	-2.0	9.8	-1.1	27.2*	46.2*	-7.2	21.3*
Cc1cc(F)ccc1C(O)c1ncc(-c2cccc(OCc3ccccc3)c2)[nH]1 (stereo not drawn)	.	.	.	0.2	.	.	.
NS(=O)(=O)c1cccc(NC(=O)CN2CCc3ccccc32)c1	-5.8	12.2	11.4	9.2*	9.7*	11.1	6.4
Cc1cc(Br)cc(Br)c1OCC(=O)NNC(=O)Nc1ccccc1	.	.	4.9	7.5*	44.5*	-5.6	30.4*
O=C(N/N=C/C=C/c1ccco1)c1ccncc1	-9.3	8.6	-2.3	0.3	.	.	.
Nc1ccc(N2CCOCC2)c2nonc12	24.9	4.8	-9.8	26.5*	4.5	-5.5	0.7
CCCCN(C(=O)c1cccc(N2C(=O)c3ccccc3C2=O)c1)c1c(N)n(CC(C)C)c(=O)[nH]c1=O	.	.	.	-0.4	.	.	.
c1ccc(CNc2ncnc3ccccc23)cc1	-15.6	-15.3	-1.0	0.7	.	.	.
COc1ccc(C(=O)NOCc2ccccc2)cc1	.	.	-13.6	-0.1	.	.	.
O=C(CSc1nc2ccc(Cl)cc2[nH]1)c1c[nH]c2ccccc12	5.4	7.1	0.1	15.2*	20.4*	-1.4	25.4*
O=C1CC(N(CCc2ccccc2)C(=S)Nc2ccccc2)C(=O)N1c1ccc(Br)cc1 (stereo not drawn)	4.2	-1.5	6.4	96.6*	98.8*	14.7	129.7*
COc1cccc(CNc2ncnc3cc(Cl)ccc23)c1	-34.2	-8.9	.	12.1*	20.1*	14.0	5.5
CC(C)[C@H](NC(=O)[C@@H]1Cc2ccccc2CN1C(=O)OC(C)(C)C)C(=O)NC1CCCC1	-1.7	1.3	-5.2	-0.7	.	.	.
Cc1sc2nc(SCC(=O)NCc3ccco3)n(-c3ccccc3)c(=O)c2c1C	.	2.2	9.0	-0.3	.	.	.
COc1ccc(/C=C(\NC(=O)c2ccc(OC)cc2)C(=O)Nc2ccc(C(=O)O)cc2)cc1	0.1	10.2	.	1.0	.	.	.
C=CCn1c(SCN2C(=O)c3ccccc3C2=O)nc2ccc(Cl)cc2c1=O	-0.2	4.9	-4.7	-1.0	.	.	.
COc1ccc(-c2ccc3[nH]c4c(c3c2)CCN2C(=O)[C@@H]([C@H](C)O)[C@@H](N(C)C(=O)Nc3cc(Cl)cc(Cl)c3)C[C@@H]42)cc1	.	.	.	7.8*	10.8*	13.0	12.4
Cc1cc(C)cc(Cn2c3ccc(NC(=S)NCc4ccccc4F)cc3c(=O)n2C)c1	.	.	.	8.5*	33.3*	-7.2	15.8
CCN1C(=O)C(CC(=O)Nc2ccc(OC)cc2)N(CCc2ccccc2)C1=S (stereo not drawn)	-13.7	-4.2	-5.6	43.3*	40.2*	1.1	25.4*
C[C@@H]1C=C(C(=O)NCc2nc3ccccc3[nH]2)O[C@H](OCCCCO)C1	.	.	-9.2	4.4	.	.	.
c1ccc(CN2CCC(CNc3ncnc4ccccc34)C2)cc1 (stereo not drawn)	.	.	.	6.2*	27.6*	26.9*	16.4
Oc1cccc(Nc2nc(O)c(/C=C3\C=Nc4ccccc43)s2)c1	17.4	-12.1	1.6	17.2*	21.4*	5.1	28.2*
SMILES	Lipid droplet	NS3 helicase inh	HCV core dimer	Tb MetRS inh	TbMetRS confirm	Jurkat cytotox	Tb MetRS inh FP
CCCCNC(=O)N1CCC(CCC(=O)N(C)Cc2ccccc2)CC1	-0.5	5.8	-7.1	-0.3	.	.	.
CCOC(=O)c1oc2cc(O)ccc2c(=O)c1-c1ccccc1OC	.	1.4	0.9	-0.6	.	.	.
Cc1ccc(C(NC(=O)C2CCN(Cc3ccc(Cl)c(Cl)c3)CC2)c2ccccn2)cc1 (stereo not drawn)	.	.	.	-0.2	.	.	.
O=C(NCCNc1ccnc2cc(Cl)ccc12)c1ccccc1F	-4.4	-2.5	-37.4	8.7*	12.9*	46.9*	9.8
COc1ccc(/C=N/Nc2nc3ccccc3[nH]2)cc1OC	18.8	3.9	-40.9	8.5*	11.7*	2.2	31.0*
O=C(O)c1cccc(N/N=C/c2ccc(OC(F)(F)F)cc2)c1	.	-12.5	-6.0	-0.8	.	.	.
Cc1ccc(-c2cnc(C(O)c3cc(F)cc(Cl)c3)[nH]2)cc1 (stereo not drawn)	.	.	.	10.4*	39.4*	1.7	14.5
O=C(/C=C/c1ccc([N+](=O)[O-])cc1)Nc1ncc([N+](=O)[O-])s1	1.2	-4.3	.	0.1	.	.	.
CCOc1ccc(NC(=O)CCNC(=O)C2CCN(S(=O)(=O)c3ccccc3)CC2)cc1	3.7	3.3	-2.6	-1.1	.	.	.
Cc1cc(NC(=O)c2ccc3sc([C@@H]4O[C@H](CO)[C@H](O)[C@H](O)[C@H]4O)nc3c2)n(C)n1	.	.	.	-0.4	.	.	.
COC(=O)c1c(-c2cc(C)ccc2C)csc1NC(=O)C1CC=CCC1C(=O)O (stereo not drawn)	-5.1	28.1	9.4	-0.1	.	.	.
COc1cccc(CC(Cc2nc3ccccc3[nH]2)c2nc3ccccc3[nH]2)c1 (stereo not drawn)	-108.3	-1.4	5.2	9.3*	12.5*	5.5	4.5
CN1CCN(c2ccc(CNC(=O)c3cccc4c(-c5ccc(F)c(F)c5)coc34)cc2)CC1	.	.	.	-0.3	.	.	.
CC1(C)CC(NCc2ccccc2)=CC(=S)N1	.	.	.	0.1	.	.	.
Cc1c(C(=O)c2ccc(F)cc2F)c2ccccn2c1CCc1ccccn1	.	.	.	-0.2	.	.	.
Cc1cc(OC(C)C)nc(NCc2ccccc2)n1	.	-7.3	-3.3	-1.0	.	.	.
O=C(OC(C(=O)c1c[nH]c2ccccc12)c1ccccc1)c1cnccn1 (stereo not drawn)	-9.8	-0.6	1.0	14.6*	27.1*	-4.4	17.4*
Oc1[nH]c(=S)sc1C=C1N=c2ccccc2=N1	0.9	-10.0	-26.7	6.5*	14.6*	4.9	5.8
COP(=O)(OC)C(Nc1cc(Cl)cc(Cl)c1)c1cccc(O)c1 (stereo not drawn)	-27.3	-22.1	-9.3	5.7*	14.5*	-0.6	4.0
CCOc1ccc(NC(=O)CC2C(=O)N(c3ccc(OC)cc3)C(=O)N2CCc2cccs2)cc1 (stereo not drawn)	-2.1	-16.6	2.8	-0.3	.	.	.
COc1ccc(N(CC(=O)Nc2ccc3c(c2)OCO3)S(=O)(=O)c2ccc(C)cc2)cc1OC	15.8	13.6	1.7	0.4	.	.	.

Screening data as filed in PubChem BioAssay.
